Bioassay records (PubChem BioAssay)
NS3 helicase inh – blocks Hepatitis C virus NS3 helicase unwinding. inhibition, % at 10.9 µM. hit rate 0.56% among 290,000. AID 1800. NS3 helicase DNA unwinding, Cy5 molecular beacon fluorescence;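 active means inhibition above the mean of all tested compounds plus 3 SD, set per campaign, cut at about 35% in these data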;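 further: 0% = DMSO wells and 100% = thioflavine S control wells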
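System: HCV NS3 helicase fragment; control set: DMSO and thioflavine S; technique: Cy5 fluorescence at 0 and 60 min, beacon hairpin quenching; reagent: beacon DNA duplex substrate plus ATP; replicates: singlicate; schedule: 1 h reaction at 25 °C, ATP-initiated; medium: MOPS buffer pH 6.5 with MgCl2, DTT, Tween20, BSA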
HSP90 refold inh – inhibitors of HSP90 luciferase refolding in rabbit reticulocyte lysate; hit rate 0.91% among 290,000; luciferase refolding luminescence, 3 h; inhibition, % at 5.6 µM;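 active means inhibition above the screen-wide mean plus 3 SD, computed separately per campaign, cut at about 16% in these data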;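 further: 0% = DMSO wells and 100% = 60 µM geldanamycin wells; inhibitors lower the luminescence because luciferase stays unfolded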
HCV core dimer – blocks dimerization of HCV core protein; TR-FRET GST/Flag-core106 dimerization, 1536-well; inhibition, % at 5 µM; hit rate 0.33% among 300,000; AID 1899;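 active means inhibition above the mean of all tested compounds plus 3 SD, set per screening campaign, cut at about 45% in these data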
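Assay system: Tagged HCV core106 pair (GST and Flag) | Buffer or medium: KF-containing HEPES buffer, pH 7.45, DTT, CHAPS, BSA | Also added: Eu donor and XL665 acceptor anti-tag antibodies | Dosing: One concentration, 5 µM, in 0.5% DMSO | Timing: 4 h at 22.5 °C | Technique: TR-FRET 671 and 617 nm emission | Repeats: Singlicate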
HSF1 inhib – HSF1 inhibition; hit rate 0.77% among 300,000; activity change, negative = inhibition, % at 7.5 µM (by protocol); NIH3T3-HGL HSE-luciferase, MG132-induced, luminescence 8 h; active compounds read low; AID 2098;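 active means more than half of replicate wells show activity change below -50%, luminescence cut by over half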;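 further: luciferase reports HSF-1 transcriptional activity via heat shock element; 0% = median of DMSO wells and -100% = zero luminescence signal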
HSF-1 act – increases HSF-1 driven luciferase reporter signal | NIH3T3-HGL HSF-1 luciferase reporter, MG132, 8 h; 100% = twice DMSO control signal | activation, % at 9 µM | hit rate 1.7% among 300,000;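 active means mean replicate activation of at least 50% with a set share of replicates each reaching 50%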;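 further: 0% = median of the neutral control wells and 100% = twice that signal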
DNA FID counter – counter-screen for HCV NS3 helicase inhibitors: DNA intercalator displacement; inhibition, % at 7.9 µM; hit rate 0.17% among 290,000; DNA fluorescent intercalator displacement, fluorescence; in the data active means inhibition above about 37%;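 further: 0% = vehicle and 100% = reference compound; higher means more ethidium bromide displaced from hairpin DNA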
* = called active by the depositor; x = no result given. Sampled rows, rich in hits. Any-hit rate of the full collection: about 3.9%.

SMILES	NS3 helicase inh	HSP90 refold inh	HCV core dimer	HSF1 inhib	HSF-1 act	DNA FID counter
CN(C)c1ccc(C2Nc3ccccc3C(=O)N2CCCN2CCOCC2)cc1 (centres undefined)	-33	4	-3	-68*	-74	1
Cc1cc(NC(=O)c2ccno2)no1	-1	0	-5	2	25	-3
CC(C)(C)N(NC(=O)Nc1ccc(Cl)cc1)C(=O)c1ccccc1	-7	0	3	5	26	-1
COCC(C)NC(=O)CCS(=O)(=O)c1nc(-c2ccc(OC)cc2)cc(C(F)(F)F)n1 (centres undefined)	-4	4	2	179	238*	-10
NC(CCC(=O)O)C12CC3CC(CC(C3)C1)C2 (centres undefined)	-1	3	-3	-2	14	1
O=C(NCc1ccon1)C1CCC(=O)N(Cc2cccc(C(F)(F)F)c2)C1 (centres undefined)	5	0	-20	3	5	-20
N#C/C(=C\Nc1ccccc1SC(F)(F)F)c1nc(-c2ccc(Cl)cc2)cs1	10	5	5	-5	8	-1
COCCNC(=S)N(CCc1c(C)[nH]c2ccc(F)cc12)Cc1ccco1	-3	-4	-5	29	53*	-13
O=C1CN(C(=O)COC(=O)c2ccccc2NCc2ccco2)c2ccccc2N1	-5	4	16	1	-6	-21
COCCCNC(=O)c1c[nH]c2ccc(S(=O)(=O)N3CCc4ccccc43)cc2c1=O	9	1	2	23	51*	7
CCN1CCN(c2cc(C)c3cc(NC(=S)N(C)Cc4ccccc4)ccc3n2)CC1	-66	-2	3	0	-1	20
COc1ccc(/C=N/NC(=O)c2ccc3c(c2)OCCO3)cc1[N+](=O)[O-]	16	-2	5	-80*	-76	-1
CCOc1ccccc1NC(=O)CSc1n[nH]c(N)n1	1	-2	-4	-3	8	2
Cc1ccc2[nH]c(=O)c(CN(Cc3cccs3)Cc3nnnn3Cc3ccccc3)cc2c1	-3	-2	11	24	71*	-6
Cc1ccc(C)c(N(CC(=O)N/N=C/c2ccc(-c3ccc([N+](=O)[O-])cc3)o2)S(=O)(=O)c2ccccc2)c1	5	-4	52*	7	3	-3
O=C(Nc1cccc(C(F)(F)F)c1)c1ccc2nc(-c3ccco3)c(-c3ccco3)nc2c1	23	5	74*	0	12	-11
CCc1cccc(NC(=O)c2sc3nc4n(c(=O)c3c2C)CCC4)c1	1	-3	0	43	55*	-14
Cc1nnc(SCC(=O)N2c3ccccc3CC2C)s1 (centres undefined)	1	1	-6	8	14	-6
CNc1ncc(C(=O)c2ccccc2)s1	-8	-7	4	28	57*	0
COCCN1C(=NCCCOC(C)C)N[C@@H](c2ccccc2)C(C(=O)OC)=C1C	-8	-1	7	-3	9	5
COc1cccc(Sc2ccccc2/C=N/NC(N)=O)c1	-20	0	4	20	57*	0
O=C1c2ccccc2-c2c1cccc2C(=O)N1CCN(C(=O)c2ccco2)CC1	12	-2	4	1	-1	-5
O=C(O)/C=C/c1ccc2ccccc2n1	-5	0	-6	-2	-6	-1
O=C(NCC1CCOCC1)c1ccc2nc(Cc3cccc(Cl)c3)oc2c1	-9	-3	10	12	54*	-34
Cc1cc2ncn(CS(C)(=O)=O)c2cc1C	0	3	0	-6	-5	8
SMILES	NS3 helicase inh	HSP90 refold inh	HCV core dimer	HSF1 inhib	HSF-1 act	DNA FID counter
COc1ccccc1C(=O)CSc1nnc(-c2ccco2)o1	3	-1	-2	50	69*	-7
O=C(NCc1ccco1)c1sc2cc(Cl)ccc2c1Cl	-1	2	-4	20	16	-9
C[C@H](NC(=O)c1ccccc1Cl)C(=O)NCCc1ccc(S(N)(=O)=O)cc1	-5	-1	-2	7	56*	-3
Cc1cccc(NC(=S)Nc2cccc3ccccc23)c1	-1	7	0	-6	-11	3
Cn1c(O)c(N=Nc2nc(-c3ccccc3)cs2)c2ccccc21	-7	-1	-7	-27	-28	-3
CCOC(=O)Cc1nnc2c(Nc3ccccc3F)nc3nonc3n12	14	10	-1	-74*	-79	-2
O=C(NC1CCCC1)C(c1ccncc1)N(CCCN1CCOCC1)C(=O)c1ccc(-c2ccccc2)[nH]1 (centres undefined)	-23	-1	0	22	29	6
O=C(N/N=C/c1cccs1)c1ccccn1	5	4	-3	11	5	0
COCCN(Cc1nc(C(c2ccccc2)c2ccccc2)no1)C(C)C	-9	-1	-3	7	3	-36
CCC1CCCCN1CCCNC(=O)c1cc2c(=O)[nH]c3ccccc3c2n1C (centres undefined)	-2	1	-1	-4	2	4
CNC(=O)c1cc2c(ccc3ccccc32)o1	-1	-1	-3	30	58*	-5
O=C(CN1C(=O)CSc2ccccc21)N/N=C/c1ccco1	5	-2	-5	-4	6	-17
Cc1ccc(OCc2nc(-c3ccccn3)no2)cc1	2	5	-4	41	63*	-9
COc1cc(/C=N/NC(=O)CNc2n[nH]c(=O)[nH]c2=O)ccc1OCc1ccccc1	-12	-1	-1	2	20	-23
CCCCCCNC(=O)c1cc(-c2ccco2)nc2ccccc12	13	-3	64*	14	31	-25
O=C(N/C(=C\c1ccc(Br)cc1)C(=O)N1CCOCC1)c1ccco1	2	1	-4	-7	-18	-17
CC(C)CN=C(NS(=O)(=O)c1ccccc1)C(Cl)(Cl)Cl	-2	-6	2	-74*	-77	-3
Cc1cc(S(=O)(=O)N2CCN(c3c(C)cccc3C)CC2)ccc1F	0	0	4	4	9	-6
COc1cccc(CN2CC(C(=O)NCc3ccc(C)o3)CCC2=O)c1 (centres undefined)	-1	0	x	59	108*	-11
CN(CC(=O)Nc1ccc(Cl)c(C(F)(F)F)c1)C(=O)c1cccs1	x	x	-10	-1	2	x
COC(=O)c1c(C)[nH]c(C(=O)/C=C/c2ccccc2F)c1C	2	-6	-2	27	66*	-4
